Measured values gathered from unrelated publications.
Target: G protein-coupled receptor kinase 3 (GRK3, Homo sapiens, UniProt P35626)
One construct used (P35626 1-688): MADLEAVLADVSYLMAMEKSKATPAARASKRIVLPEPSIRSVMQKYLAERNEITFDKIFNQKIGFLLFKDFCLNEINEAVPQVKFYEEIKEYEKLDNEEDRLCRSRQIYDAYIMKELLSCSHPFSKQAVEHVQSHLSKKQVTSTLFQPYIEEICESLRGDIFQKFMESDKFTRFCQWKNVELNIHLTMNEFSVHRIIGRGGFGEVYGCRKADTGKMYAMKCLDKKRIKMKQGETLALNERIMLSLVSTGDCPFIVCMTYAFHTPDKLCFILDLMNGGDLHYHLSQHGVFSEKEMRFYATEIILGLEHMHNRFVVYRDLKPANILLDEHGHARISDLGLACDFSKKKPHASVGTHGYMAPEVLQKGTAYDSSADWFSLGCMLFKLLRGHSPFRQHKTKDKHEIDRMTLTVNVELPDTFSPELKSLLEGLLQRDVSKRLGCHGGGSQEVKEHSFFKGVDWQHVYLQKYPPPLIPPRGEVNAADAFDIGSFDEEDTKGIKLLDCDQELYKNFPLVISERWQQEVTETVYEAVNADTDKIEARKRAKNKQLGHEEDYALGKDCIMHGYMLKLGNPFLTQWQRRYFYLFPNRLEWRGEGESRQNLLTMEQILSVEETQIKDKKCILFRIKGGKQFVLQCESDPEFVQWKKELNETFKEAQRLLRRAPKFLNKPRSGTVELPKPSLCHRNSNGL

Cc1c(NC(=O)c2cc(C(N)=O)nc3cc(F)ccc23)c(C(F)(F)F)nn1Cc1ccc(C#N)cc1  remaining binding (cell-free assay; competition with immobilised ligand; 1 µM): 89%
Cn1c2c(Cl)c(Cl)ccc2c2cn[nH]c(=O)c21  ΔTm (thermal stability; DSF; 10 µM): 0 °C
N#CCCc1ccc2c(c1)-c1[nH]c3ccc([N+](=O)[O-])cc3c1CC(=O)N2  remaining signal (cell-free assay; 0.5 µM): 97.1%
COc1ccc2cc(OCC3(C(=O)O)CN(C(=O)c4ccc(F)cc4)C3)ccc2c1  remaining binding (cell-free assay; competition with immobilised ligand; 1 µM): 67%
CCN1CCC2(CC1)NC(=O)c1c(c3ccc(Cl)c(Cl)c3n1C)C2C#N (racemic)  ΔTm (thermal stability; DSF; 10 µM): 0.8 °C
O=C(O)[C@H]1[C@H](Cn2nnc3ccccc3c2=O)CC[C@@H]1C(=O)c1ccc(OCCC2CCOCC2)cc1  remaining binding (cell-free assay; competition with immobilised ligand; 1 µM): 100%
O=C1Nc2ccc(Cl)cc2C1=Cc1cc(Cl)c(O)c(Cl)c1  remaining signal (cell-free assay; 0.5 µM): 102%
O=C(Nc1cnn(-c2csc(C(=O)NC3COC3)c2)c1)Nc1ccccc1Cl  remaining activity (enzyme activity; inhibitor; 5 µM): 102%
CNC(=O)c1ccc(Nc2ncc(C(F)(F)F)c(NCc3nccnc3N(C)S(C)(=O)=O)n2)cc1  remaining binding (cell-free assay; competition with immobilised ligand; 0.1 µM): 80%
Nc1ncnc2occ(-c3ccc(NC(=O)Nc4cc(C(F)(F)F)ccc4F)cc3)c12  remaining signal (cell-free assay; inhibitor; 20 µM): 69%
Cn1c2c(c3ccc(Cl)c(Cl)c31)C(C#N)C(C)(C)NC2=O (stereo not drawn)  ΔTm (thermal stability; DSF; 10 µM): 0.6 °C
COc1cc2ncnc(Nc3ccc(Oc4ccccc4)cc3C)c2cc1OC  inhibition (enzyme activity; inhibitor; 1 µM): 1%
COc1cc(Cl)c(C(=O)N[C@@H](CN[C@H]2CC[C@@H](N)CC2)Cc2ccc(C#N)cc2)cc1-c1ccc(CN[C@H](C)c2ccc(C)cc2)o1  remaining activity (enzyme activity; inhibitor; 1 µM): 99%
CC(C)(C)c1nc2c(s1)c1nc(N)ncc1c1ccc(NS(=O)(=O)c3c(F)cccc3F)c(F)c12  remaining activity (enzyme activity; inhibitor; radiometric; 1 µM): 96%
CS(=O)(=O)N1CCCC(NC(=O)[C@H](CCC2CCCCC2)NC(=O)c2ccc(CNc3ncnc4c3nnn4-c3ccccc3)cc2)C1 (stereo partly drawn)  remaining binding (cell-free assay; competition with immobilised ligand; 0.1 µM): 100%
N#CC1c2c([nH]c3c(Cl)c(Cl)ccc23)C(=O)NC12CCCCC2 (racemic)  ΔTm (thermal stability; DSF; 10 µM): 0.7 °C
CS(=O)(=O)N1CCCC(NC(=O)[C@H](CCC2CCCCC2)NC(=O)c2ccc(CNC(=O)c3cnc4ccccn34)cc2)C1 (stereo partly drawn)  remaining binding (cell-free assay; competition with immobilised ligand; 0.1 µM): 100%
Cn1c2c(Cl)c(Cl)ccc2c2cc[nH]c(=O)c21  ΔTm (thermal stability; DSF; 10 µM): -0.3 °C
CCCS(=O)(=O)Nc1ccc(F)c(C(=O)c2c[nH]c3ncc(-c4ccc(Cl)cc4)cc23)c1F  inhibition (enzyme activity; inhibitor; 1 µM): < 10%
CC(C)(O)[C@H]1CC[C@H](Nc2ccc3ncc(-c4cccc(C(F)(F)F)c4)n3n2)CC1  remaining activity (enzyme activity; inhibitor; 1 µM): 107%
Cn1c2c(Cl)c(Cl)ccc2c2cc(N)[nH]c(=O)c21  ΔTm (thermal stability; DSF; 10 µM): 0 °C
